Measured values published in ChEMBL document CHEMBL4177580, “New 5-HT1A, 5HT2A and 5HT2C receptor ligands containing a picolinic nucleus: Synthesis, in vitro and in vivo pharmacological evaluation” (Bioorg Med Chem, 2017).
Active and inactive are the calls of the source. No cut-off for these calls is given here.

Legend:
[1] = target: 5-hydroxytryptamine receptor 2A (Rattus norvegicus) (UniProt P14842); conditions: Sprague-Dawley, 0.3 uM
[2] = target: T1, 5-hydroxytryptamine receptor 1A (Rattus norvegicus, UniProt P19327); test: Displacement of [3H]-8-OH-DPAT from serotonin 5-HT1A receptor in Sprague-Dawley rat brain cortex homogenates incubated for 30 mins by liquid scintillation spectrometry
T1 sequence (P19327 whole entry): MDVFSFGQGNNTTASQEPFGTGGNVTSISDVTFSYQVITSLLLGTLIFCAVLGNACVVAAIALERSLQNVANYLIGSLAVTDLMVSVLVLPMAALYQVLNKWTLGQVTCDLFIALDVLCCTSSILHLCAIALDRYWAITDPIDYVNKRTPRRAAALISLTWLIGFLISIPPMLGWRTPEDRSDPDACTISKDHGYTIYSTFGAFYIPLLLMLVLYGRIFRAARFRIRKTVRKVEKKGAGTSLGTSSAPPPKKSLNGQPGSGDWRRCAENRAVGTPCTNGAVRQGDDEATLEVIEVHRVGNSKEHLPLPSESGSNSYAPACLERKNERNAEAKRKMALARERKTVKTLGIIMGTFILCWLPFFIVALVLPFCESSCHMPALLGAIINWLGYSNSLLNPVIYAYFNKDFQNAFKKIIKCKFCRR

[3] = target: T2, 5-hydroxytryptamine receptor 2C (Rattus norvegicus, UniProt P08909); test: Displacement of [3H]mesulergine from serotonin 5-HT2C receptor in Sprague-Dawley rat brain cortex homogenates incubated for 15 mins by liquid scintillation spectrometry
T2 sequence (P08909 whole entry): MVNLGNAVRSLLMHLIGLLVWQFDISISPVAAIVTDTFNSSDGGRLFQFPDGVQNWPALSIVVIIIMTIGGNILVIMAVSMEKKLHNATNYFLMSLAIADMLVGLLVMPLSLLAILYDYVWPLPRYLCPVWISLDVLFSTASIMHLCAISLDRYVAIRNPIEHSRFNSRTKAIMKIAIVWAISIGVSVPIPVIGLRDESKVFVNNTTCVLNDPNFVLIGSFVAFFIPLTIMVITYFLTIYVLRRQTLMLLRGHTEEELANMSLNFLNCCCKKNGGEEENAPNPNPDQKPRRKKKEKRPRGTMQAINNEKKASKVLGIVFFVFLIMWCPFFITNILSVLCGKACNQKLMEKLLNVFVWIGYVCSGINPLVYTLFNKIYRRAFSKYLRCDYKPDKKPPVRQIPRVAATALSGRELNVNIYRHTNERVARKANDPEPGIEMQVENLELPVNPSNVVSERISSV

[4] = target: T3, 5-hydroxytryptamine receptor 2A (Rattus norvegicus, UniProt P14842); test: Antagonist activity at 5-HT2A receptor in Sprague-Dawley rat ielum assessed as reduction in 5-HT-evoked contraction; format: functional
T3 sequence (P14842 whole entry): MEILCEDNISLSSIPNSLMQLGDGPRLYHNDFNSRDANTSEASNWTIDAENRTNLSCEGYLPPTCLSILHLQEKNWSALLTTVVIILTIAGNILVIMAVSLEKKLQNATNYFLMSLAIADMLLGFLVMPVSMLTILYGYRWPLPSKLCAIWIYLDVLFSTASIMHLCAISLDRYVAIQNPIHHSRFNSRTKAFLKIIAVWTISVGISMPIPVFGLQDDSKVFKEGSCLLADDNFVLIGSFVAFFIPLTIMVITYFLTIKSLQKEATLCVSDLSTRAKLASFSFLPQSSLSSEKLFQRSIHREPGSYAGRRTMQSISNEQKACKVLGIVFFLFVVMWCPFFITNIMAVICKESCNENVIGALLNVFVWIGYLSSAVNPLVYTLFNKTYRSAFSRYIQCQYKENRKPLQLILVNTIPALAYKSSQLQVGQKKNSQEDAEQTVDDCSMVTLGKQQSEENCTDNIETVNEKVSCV
In short: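 Ileum segments from CO2-asphyxiated rats, longitudinal contractions recorded isotonically (0.5 g load) in 20 mL Krebs at 37°C gassed with 95% O2/5% CO2; 60 min equilibration, then three additions of 5-HT (10^-5 M) for stable control contractions. Compounds dissolved in DMSO (<0.01%), 10 min contact per concentration. IC50 (50% inhibition of 5-HT contraction) and Emax derived by curve fitting; mean (SEM).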

[5] = target: 5-hydroxytryptamine receptor 2A (Rattus norvegicus) (UniProt P14842); test: Antagonist activity at 5-HT2A receptor in Sprague-Dawley rat ielum assessed as reduction in 5-HT-evoked contraction relative to control; format: functional
[6] = target: 5-hydroxytryptamine receptor 2A (Rattus norvegicus) (UniProt P14842); test: Agonist activity at 5-HT2A receptor in Sprague-Dawley rat ileum assessed as induction of contraction; format: functional
Mus musculus [7] = test: Induction of hypothermia in Swiss albino mouse assessed as reduction in body temperature at 5 mg/kg, ip measured after 60 mins post dose; format: functional, organism-based
In short: (§1)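 Normothermic male Swiss albino mice. Rectal temperature was taken by thermistor thermometer over 180 min (60 min before to 120 min after injection). Initial temperature was the mean of the readings at 60 and 30 min predose. Later readings were at 30, 60, 90 and 120 min, with Δt = final − initial. Data are mean ± SEM, by two-way ANOVA with Bonferroni test.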

Mus musculus [8] = test: Induction of hypothermia in Swiss albino mouse assessed as reduction in body temperature at 5 mg/kg, ip measured after 30 mins post dose; format: functional, organism-based
In short: as §1

Mus musculus [9] = test: In-vivo 5-HT1A receptor agonist activity in Swiss albino mouse assessed as induction of lower lip retraction by measuring lower lip retraction score at 1 mg/kg, ip dosed 15 mins before test; format: functional, organism-based
[10] = target: T3, 5-hydroxytryptamine receptor 2A; test: Displacement of [3H]ketanserin from serotonin 5-HT2A receptor in Sprague-Dawley rat brain cortex homogenates incubated for 15 mins by liquid scintillation spectrometry
[11] = target: 5-hydroxytryptamine receptor 2A (Rattus norvegicus) (UniProt P14842); conditions: Sprague-Dawley, 0.1 uM
[12] = target: 5-hydroxytryptamine receptor 2A (Rattus norvegicus) (UniProt P14842); test: Antagonist activity at 5-HT2A receptor in Sprague-Dawley rat ielum assessed as reduction in 5-HT-evoked contraction at 10 uM
Mus musculus [13] = test: Anxiolytic-like activity in Swiss albino mouse assessed as increase in time spent in open arms at 5 mg/kg measured for 5 mins test period by elevated plus maze test; format: functional, organism-based
In short: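 Male Swiss albino mice (18-24 g) were tested in the elevated plus-maze by Lister's method. The reference drug was diluted in saline and given ip (10 ml/kg). Time in open arms was recorded. Results are mean ± SEM, analysed by one-way ANOVA and post hoc test, with the observer blind to treatment.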

Mus musculus [14] = test: Antidepressant-like activity in Swiss albino mouse assessed as reduction in immobility time at 15 mg/kg, ip dosed 1 hr before test by forced swimming test; format: functional, organism-based
In short: (§2)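 Male Swiss albino mice (18-24 g). The reference drug was diluted in saline and given ip (10 ml/kg) 1 h before testing. Each mouse swam for 6 min in a cylinder (25 cm high, 10 cm diameter) holding 10 cm of water at 23-25°C. Immobility was timed over the last 4 min. Data are mean ± SEM, analysed by one-way ANOVA with Dunnett's test.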

Mus musculus [15] = test: Antidepressant-like activity in Swiss albino mouse assessed as reduction in immobility time at 20 mg/kg, ip dosed 1 hr before test by forced swimming test; format: functional, organism-based
In short: as §2

5-hydroxytryptamine receptor 2A (Rattus norvegicus), sequence (P14842 whole entry): as above

Row | SMILES | Ki [2] | Ki [3] | EC50 ([4]; read-out: EC50) | Emax [5] | Activity [6] | Ki [10] | also measured
1 | NC1=N[C@H](O)[C@H]2[C@H]3O[C@]4(O)O[C@@H]([C@H](O)[C@@]2(N1)[C@@H]4O)[C@]3(O)CO | – | – | – | – | – | – | inhibition [1]: inactive
2 | O=C(NCCCN1CCN(C(=O)c2ccco2)CC1)c1ccccn1 | > 10000 nM | > 10000 nM | 777 nM | 53.1% | inactive | – | –
3 | O=C(NCCCN1CCN(C(c2ccc(F)cc2)c2ccc(F)cc2)CC1)c1ccccn1 | – | – | 2040 nM | 68.4% | inactive | – | –
4 | CCN(CC)C1CCc2cccc(O)c2C1 (stereo not drawn) | 0.8 nM | – | – | – | – | – | Activity (Mus musculus [7]): Active; Activity (Mus musculus [8]): Active; Activity (Mus musculus [9]): Active
5 | O=C(NCCCN1CCN(Cc2ccc3c(c2)OCO3)CC1)c1ccccn1 | > 10000 nM | > 10000 nM | 6480 nM | 75.5% | inactive | – | –
6 | COc1ccc(N2CCN(CCNC(=O)c3ccccn3)CC2)cc1 | 138 nM | > 10000 nM | – | – | – | 9.33 nM | EC50 [4]: Not Active
7 | O=C(NCCCN1CCN(c2ccc(Cl)c(Cl)c2)CC1)c1ccccn1 | 181 nM | 9.57 nM | 770 nM | 26.7% | inactive | 90.4 nM | –
8 | O=C(c1ccc(F)cc1)C1CCN(CCn2c(=O)[nH]c3ccccc3c2=O)CC1 | – | – | – | – | – | – | inhibition [11]: Active
9 | CN1[C@@H]2CC[C@H]1C[C@@H](OC(=O)C(CO)c1ccccc1)C2 (stereo partly drawn) | – | – | – | – | – | – | inhibition [12]: inactive
10 | Cc1ccc(N(CC2=NCCN2)c2cccc(O)c2)cc1 | – | – | – | – | – | – | inhibition [12]: inactive
11 | O=C1CC2(CCCC2)CC(=O)N1CCCCN1CCN(c2ncccn2)CC1 | – | – | – | – | – | – | Activity (Mus musculus [13]): Active
12 | O=C(NCCN1CCN(c2cccc(C(F)(F)F)c2)CC1)c1ccccn1 | – | – | 161 nM | 48.4% | inactive | – | –
13 | O=C(NCCN1CCN(c2ccccc2)CC1)c1ccccn1 | 161 nM | > 10000 nM | – | – | – | 53.2 nM | EC50 [4]: Not Active
14 | COc1ccccc1N1CCN(CCNC(=O)c2ccccn2)CC1 | 599 nM | > 10000 nM | 4250 nM | 33.7% | inactive | 0.0224 nM | –
15 | CNCCC(Oc1ccc(C(F)(F)F)cc1)c1ccccc1 (stereo not drawn) | – | – | – | – | – | – | Activity (Mus musculus [14]): Active; Activity (Mus musculus [15]): Active
16 | O=C(NCCCN1CCN(c2ncccn2)CC1)c1ccccn1 | 500 nM | > 10000 nM | 828 nM | 32.1% | inactive | 16.8 nM | –
